SMILES strings stand for the structures. Residues, ends and D or L forms follow the SMILES beside them. *: point of attachment. Cbz = O=C(OCc1ccccc1)*; CH2F = FC*

This assay concerns OPM-2 cells. Kind of assay: Apoptosis and necroptosis inhibition assays. Format: cell-based, human. The method in brief:
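OPM-2 cells at 250,000 cells/mL pre-incubated 1 h at 37°C in medium containing pan-caspase inhibitor Z-VAD-FMK, necroptosis inhibitor necrostatin-1s, or DMSO. Washed (PBS for Z-VAD-FMK arm), then cultured 72 h with test compound or DMSO. Viability by Zombie-aqua staining and flow cytometry. Z-VAD-FMK arm: mean ± SD of 3 independent experiments.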

With `CN1C(=O)NC(Cc2c[nH]c3c(Cl)cccc23)C1=O` (centres unmarked) [Necrostatin-1s], under “100 μM necrostatin-1s 1 h, then 1 μM OSU-13 72 h”, the “effect of pretreatment on OSU-13-mediated cell death” value was “no measurable effect”.
In the case of `COC(=O)C[C@H](NC(=O)[C@H](C)NC(=O)[C@@H](NC(=O)OCc1ccccc1)C(C)C)C(=O)CF` [Z-VAD-FMK] (Cbz-Val-Ala-Asp(OMe)-CH2F), the “decrease of OSU-13-mediated cell death by pretreatment” value (100 mM Z-VAD-FMK 1 h, then 1 mM OSU-13 72 h) was found to be 20±6.7%.
